ChEMBL document CHEMBL1124186, “Synthesis and evaluation of tylosin-related macrolides modified at the aldehyde function: a new series of orally effective antibiotics” (1988)
Values after ≈ are worked out from the molar mass of the structure shown.

Assays:
Haemophilus influenzae = assay: In vitro antimicrobial activity against Haemophilus influenzae.; format: functional
Staphylococcus aureus = assay: In vitro antimicrobial activity against Staphylococcus aureus X1; format: functional
Streptococcus pyogenes [1] = assay: In vivo effective dose against experimental infections in rodent caused by Streptococcus pyogenes C203 when administered subcutaneously; format: functional; settings: sc
Streptococcus pneumoniae = assay: In vitro antimicrobial activity against Streptococcus pneumoniae; format: functional
[2] = test system: Staphylococcus epidermidis; assay: In vitro antimicrobial activity against Staphylococcus epidermidis EPI1; format: functional
Enterococcus faecium = assay: In vitro antimicrobial activity against Streptococcus faecium X66; format: functional, streptococcus fae-cium
Streptococcus pyogenes [3] = assay: (§1) In vitro antimicrobial activity against Streptococcus pyogenes C203; format: functional
Streptococcus pyogenes [4] = assay: In vivo effective dose against experimental infections in rodent caused by Streptococcus pyogenes C203 when administered orally; format: functional; settings: po
Streptococcus pyogenes [5] = assay: […] effective dose against Streptococcus pyogenes C203 when administered orally; format: functional; settings: po
Streptococcus pyogenes [6] = assay: […] effective dose against Streptococcus pyogenes C203 when administered sc; format: functional
Procedure, shortened: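 Infected mice (S. pyogenes C203) were treated subcutaneously 1 and 5 h postinfection with 0.25 mL of antibiotic in 10% aqueous ethanol, with tartaric acid added when needed to dissolve it. A range of concentrations was given. The value is the ED50 expressed as mg/kg × 2.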

Streptococcus pyogenes [7] = assay: In vivo effective dose against experimental infections in rodent caused by Streptococcus pyogenes C203 when administered sc; format: functional
Streptococcus pyogenes [8] = assay: as §1; format: functional; remark: listed apart in the source

## CC[C@H]1OC(=O)C[C@@H](O)[C@H](C)[C@@H](O[C@@H]2O[C@H](C)[C@@H](O[C@H]3C[C@@](C)(O)[C@@H](O)[C@H](C)O3)[C@H](N(C)C)[C@H]2O)[C@@H](CCO)C[C@@H](C)C(=O)/C=C/C(C)=C/[C@@H]1CO[C@@H]1O[C@H](C)[C@@H](O)[C@@H](O)[C@H]1OC
Haemophilus influenzae
  MIC: > 128 µg/mL
Staphylococcus aureus
  MIC: 16 µg/mL (≈ 17.7 µM)
Streptococcus pyogenes [1]
  ED50: > 10 mg/kg
Streptococcus pneumoniae
  MIC: 32 µg/mL (≈ 35.4 µM)
[2]
  MIC: 4 µg/mL (≈ 4.42 µM)
Enterococcus faecium
  MIC: 128 µg/mL (≈ 142 µM)
Streptococcus pyogenes [3]
  MIC: 4 µg/mL (≈ 4.42 µM)
Streptococcus pyogenes [4]
  ED50: > 100 mg/kg

## CC[C@H]1OC(=O)C[C@@H](O)[C@H](C)[C@@H](O[C@@H]2O[C@H](C)[C@@H](O[C@H]3C[C@@](C)(O)[C@@H](O)[C@H](C)O3)[C@H](N(C)C)[C@H]2O)[C@@H](CC=O)C[C@@H](C)C(=O)/C=C/C(C)=C/[C@@H]1CO[C@@H]1O[C@H](C)[C@@H](O)[C@@H](O)[C@H]1OC [MACROCIN]
Haemophilus influenzae
  MIC: 16 µg/mL (≈ 17.7 µM)
Staphylococcus aureus
  MIC: 0.5 µg/mL (≈ 0.554 µM)
Streptococcus pyogenes [5]
  ED50: > 80 mg/kg
Streptococcus pyogenes [6]
  ED50: < 1.2 mg/kg
Streptococcus pyogenes [7]
  ED50: 1.9 mg/kg
Streptococcus pneumoniae
  MIC: 1 µg/mL (≈ 1.11 µM)
[2]
  MIC: 1 µg/mL (≈ 1.11 µM)
Enterococcus faecium
  MIC: 2 µg/mL (≈ 2.22 µM)
Streptococcus pyogenes [3]
  MIC: 0.25 µg/mL (≈ 0.277 µM)
Streptococcus pyogenes [8]
  MIC: 0.25 µg/mL (≈ 0.277 µM)
Streptococcus pyogenes [4]
  ED50: 71 mg/kg
